Results reported in ChEMBL document CHEMBL1152122, “New lithocholic and chenodeoxycholic piperazinylcarboxamides with antiproliferative and pro-apoptotic effects on human cancer cell lines” (2008).
Activity calls are given as the source filed them. The calls are words filed in the database; no cut-off is given here.

Assays:
HCT-116 [1] = experiment: Cytotoxicity against human HCT116 cells after 24 hrs by neutral red uptake assay; assay type: functional; details: HCT-116, 24 h, read-out: LD50 (the source's name)
Summary of the method: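 Compounds added after 24 h for a 24 h dose-response, with DMSO vehicle controls. Neutral red 50 µg/mL final for 3 h, then fixation, acid-ethanol extraction and OD at 570 nm. LD50 taken from curves; mean ± standard error of ≥3 experiments.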

KMS-11 [2] = experiment: Cytotoxicity against human KMS11 cells at 50 uM after 48 hrs by neutral red uptake assay; assay type: functional, cell-based
Summary of the method: (§1)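 After 24 h, a single 50 µM dose was given for 24 or 48 h, with DMSO controls. Neutral red uptake for 3 h at 50 µg/mL final, with read-out at OD 570 nm. Viability expressed as % of untreated cells, four wells per line.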

HCT-116 [3] = experiment: Cytotoxicity against human HCT116 cells at 50 uM after 24 hrs by neutral red uptake assay; assay type: functional, cell-based; summary of the method: as §1
GBM [4] = experiment: Cytotoxicity against human GBM cells at 50 uM after 24 hrs by neutral red uptake assay; assay type: functional, cell-based; summary of the method: as §1
GBM [5] = experiment: Cytotoxicity against human GBM cells at 50 uM after 48 hrs by neutral red uptake assay; assay type: functional, cell-based; summary of the method: as §1
KMS-11 [6] = experiment: Cytotoxicity against human KMS11 cells at 50 uM after 24 hrs by neutral red uptake assay; assay type: functional, cell-based; summary of the method: as §1
HCT-116 [7] = experiment: Cytotoxicity against human HCT116 cells at 50 uM after 48 hrs by neutral red uptake assay; assay type: functional, cell-based; summary of the method: as §1
KMS-11 [8] = experiment: Induction of apoptosis in human KMS11 cells assessed as Cleavage of Mcl-1 after 24 hrs by Western blotting; assay type: functional, cell-based
Summary of the method: (§2)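 KMS-11 cells treated 24 h. 5×10^6 cells lysed 40 min on ice (10 mM Tris pH 7.6, 150 mM NaCl, 5 mM EDTA, 1% Triton X-100, PMSF, aprotinin), cleared at 10,000 g. Equal BCA-quantified protein run on reducing SDS-PAGE and transferred to PVDF. Primary antibodies (PARP-1, Mcl-1, IκBα, phospho-IκBα) overnight at 4 °C, then HRP secondary 30 min, chemiluminescent detection.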

KMS-11 [9] = experiment: Induction of apoptosis in human KMS11 cells at 40 uM after 24 hrs by PC5-labeled Apo2.7 antibody based flow cytometry; assay type: functional
Summary of the method: (§3)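 KMS-11 cells treated 24 h at the stated concentrations, then stained with the phycoerythrin-labeled APO2.7 antibody kit, which detects mitochondrial 7A6 antigen. Analysed by flow cytometry and reported as % APO2.7-positive cells.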

KMS-11 [10] = experiment: Induction of apoptosis in human KMS11 cells at 10 uM after 24 hrs by PC5-labeled Apo2.7 antibody based flow cytometry; assay type: functional; summary of the method: as §3
HCT-116 [11] = experiment: Cytotoxicity against human HCT116 cells assessed as morphological changes at 12 uM after 24 hrs by neutral red uptake assay; assay type: functional, cell-based
Summary of the method: (§4)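 Cells in RPMI 1640 with 10% FCS (GBM primary culture, HCT-116) or 5% FCS (KMS-11), 2 mM glutamine, antibiotics, used at 70–80% confluency. Morphology examined alongside neutral red uptake viability.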

KMS-11 [12] = experiment: Induction of apoptosis in human KMS11 cells assessed as DNA fragmentation at 5 uM after 24 hrs by Hoechst staining; assay type: functional, cell-based
Summary of the method: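 KMS-11 cells on glass coverslips fixed in 2% formaldehyde 10 min and stained with Hoechst 33342 (1 µg/mL in PBS, 5 min). Nuclei viewed by epifluorescence microscopy under 350 nm excitation.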

KMS-11 [13] = experiment: Induction of apoptosis in human KMS11 cells assessed as hyperphosphorylation of IkappaB after 24 hrs by Western blotting; assay type: functional, cell-based; summary of the method: as §2
GBM [14] = experiment: Cytotoxicity against human GBM cells assessed as morphological changes at 12 uM after 24 hrs by neutral red uptake assay; assay type: functional, cell-based; summary of the method: as §4
KMS-11 [15] = experiment: Induction of apoptosis in human KMS11 cells assessed as fragmentation of nuclei at 20 uM after 24 hrs […]; assay type: functional
KMS-11 [16] = experiment: Induction of apoptosis in human KMS11 cells after 24 hrs by PC5-labeled Apo2.7 antibody based flow cytometry; assay type: functional, cell-based; summary of the method: as §3
KMS-11 [17] = experiment: Cytotoxicity against human KMS11 cells assessed as [3H]thymidine incorporation at 20 uM after 24 hrs; assay type: functional, cell-based
Summary of the method: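 KMS-11 (multiple myeloma plasma-cell line) in RPMI 1640 with 5% FCS, seeded at 500,000 cells/well in triplicate at 37 °C, 5% CO2. After 24 h, drug or vehicle added in fresh medium. After 24 h, pulsed with 1 μCi/well [3H]thymidine. Cells trypsin/EDTA-detached, harvested onto glass filters, counted by scintillation. Output as % of untreated cells; three independent experiments.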

KMS-11 [18] = experiment: Cytotoxicity against human KMS11 cells assessed as morphological changes at 12 uM after 24 hrs by neutral red uptake assay; assay type: functional, cell-based; summary of the method: as §4
KMS-11 [19] = experiment: Induction of apoptosis in human KMS11 cells assessed as fragmentation of nuclei at 10 uM after 24 hrs […]; assay type: functional
KMS-11 [20] = experiment: Induction of apoptosis in human KMS11 cells assessed as Cleavage of PARP-1 after 24 hrs by Western blotting; assay type: functional, cell-based; summary of the method: as §2

C[C@H](CCC(=O)N1CCN(c2ncccn2)CC1)[C@H]1CC[C@H]2[C@@H]3[C@H](O)C[C@@H]4C[C@H](O)CC[C@]4(C)[C@H]3CC[C@]12C
CC50 (HCT-116 [1]): 30 µM

C[C@H](CCC(=O)N1CCN(c2ncccn2)CC1)[C@H]1CC[C@H]2[C@@H]3CC[C@@H]4C[C@H](O)CC[C@]4(C)[C@H]3CC[C@]12C
CC50 (HCT-116 [1]): 50 µM

C(=C\c1ccccc1)/CN1CCNCC1
Activity (KMS-11 [2]): inactive
Activity (HCT-116 [3]): inactive
Activity (GBM [4]): inactive
Activity (GBM [5]): inactive
Activity (KMS-11 [6]): inactive
Activity (HCT-116 [7]): inactive

c1ccc(N2CCNCC2)nc1
Activity (KMS-11 [2]): inactive
Activity (HCT-116 [3]): inactive
Activity (GBM [4]): inactive
Activity (GBM [5]): inactive
Activity (KMS-11 [6]): inactive
Activity (HCT-116 [7]): inactive

C[C@H](CCC(=O)N1CCN(C/C=C/c2ccccc2)CC1)[C@H]1CC[C@H]2[C@@H]3[C@H](O)C[C@@H]4C[C@H](O)CC[C@]4(C)[C@H]3CC[C@]12C
Activity (KMS-11 [8]): Active
Activity (KMS-11 [9]): 86%
Activity (HCT-116 [3]): Active
Activity (GBM [4]): Active
Activity (KMS-11 [10]): 37%
Activity (HCT-116 [11]): Active
Activity (KMS-11 [12]): Active
Activity (KMS-11 [13]): Active
Activity (GBM [14]): Active
Activity (KMS-11 [15]): 61%
Activity (KMS-11 [16]): Dose-dependent effect
CC50 (HCT-116 [1]): 18.5 µM
Activity (KMS-11 [17]): Active
Activity (KMS-11 [18]): Active
Activity (KMS-11 [19]): 5%
Activity (KMS-11 [6]): Active
Activity (KMS-11 [20]): Active

C[C@H](CCC(=O)O)[C@H]1CC[C@H]2[C@@H]3[C@H](O)C[C@@H]4C[C@H](O)CC[C@]4(C)[C@H]3CC[C@]12C [CHENODIOL]
Activity (KMS-11 [2]): inactive
Activity (HCT-116 [3]): inactive
Activity (GBM [4]): inactive
Activity (GBM [5]): inactive
CC50 (HCT-116 [1]): > 50 µM
Activity (KMS-11 [6]): inactive
Activity (HCT-116 [7]): inactive

C[C@H](CCC(=O)N1CCN(C/C=C/c2ccccc2)CC1)[C@H]1CC[C@H]2[C@@H]3CC[C@@H]4C[C@H](O)CC[C@]4(C)[C@H]3CC[C@]12C
Activity (KMS-11 [2]): inactive
Activity (HCT-116 [3]): inactive
Activity (GBM [4]): inactive
Activity (GBM [5]): inactive
CC50 (HCT-116 [1]): > 50 µM
Activity (KMS-11 [6]): inactive
Activity (HCT-116 [7]): inactive

C[C@H](CCC(=O)O)[C@H]1CC[C@H]2[C@@H]3CC[C@@H]4C[C@H](O)CC[C@]4(C)[C@H]3CC[C@]12C [LITHOCHOLIC ACID]
Activity (KMS-11 [2]): inactive
Activity (HCT-116 [3]): inactive
Activity (GBM [4]): inactive
Activity (GBM [5]): inactive
CC50 (HCT-116 [1]): > 50 µM
Activity (KMS-11 [6]): inactive
Activity (HCT-116 [7]): inactive

c1cnc(N2CCNCC2)nc1
Activity (KMS-11 [2]): inactive
Activity (HCT-116 [3]): inactive
Activity (GBM [4]): inactive
Activity (GBM [5]): inactive
Activity (KMS-11 [6]): inactive
Activity (HCT-116 [7]): inactive

C[C@H](CCC(=O)N1CCN(c2ccccn2)CC1)[C@H]1CC[C@H]2[C@@H]3CC[C@@H]4C[C@H](O)CC[C@]4(C)[C@H]3CC[C@]12C
CC50 (HCT-116 [1]): 50 µM

C[C@H](CCC(=O)N1CCN(c2ccccn2)CC1)[C@H]1CC[C@H]2[C@@H]3[C@H](O)C[C@@H]4C[C@H](O)CC[C@]4(C)[C@H]3CC[C@]12C
Activity (KMS-11 [2]): inactive
Activity (HCT-116 [3]): inactive
Activity (GBM [4]): inactive
Activity (GBM [5]): inactive
CC50 (HCT-116 [1]): > 50 µM
Activity (KMS-11 [6]): inactive
Activity (HCT-116 [7]): inactive
